Shown are actives, neighbours in structure and some others; about 6.8% of the full set was active somewhere.
HSF1 activator – increases HSF-1 driven luciferase reporter signal. AID 504408. 300,000 tested, 1.7% active. activation, % at 9 µM. NIH3T3-HGL HSF-1 luciferase reporter, MG132, 8 h; 100% = twice DMSO control signal;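 active = mean replicate activation of at least 50% with a set share of replicates each reaching 50%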;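 note: 0% = median of the neutral control wells and 100% = twice that signal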
HSF1 inhib – HSF1 inhibition; NIH3T3-HGL HSE-luciferase, MG132-induced, luminescence 8 h; stronger effect = lower value; activity change, negative = inhibition, % at 7.5 µM (by protocol); 300,000 tested, 0.77% active;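 active = more than half of replicate wells show activity change below -50%, luminescence cut by over half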;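 note: luciferase reports HSF-1 transcriptional activity via heat shock element; 0% = median of DMSO wells and -100% = zero luminescence signal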
HCV core dimer – blocks dimerization of HCV core protein. TR-FRET GST/Flag-core106 dimerization, 1536-well. inhibition, % at 5 µM. 300,000 tested, 0.33% active;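 active = inhibition above the mean of all tested compounds plus 3 SD, set per screening campaign, cut at about 45% in these data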
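Material: GST/Flag-tagged HCV core106 proteins. Incubation: 4 h, 22.5 °C incubation. Read-out basis: inhibition (%) from 671 over 617 nm ratio. Measured by: TR-FRET, excitation 340 nm, emission 617 and 671 nm.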
PHOSPHO1 inh – PHOSPHO1 (human) inhibition. recombinant PHOSPHO1, absorbance phosphatase assay. inhibition, % at 13.3 µM. Q8TCT1. 290,000 tested, 1.1% active; in the data active = inhibition above about 60%
Target sequence (Q8TCT1 whole entry, looked up): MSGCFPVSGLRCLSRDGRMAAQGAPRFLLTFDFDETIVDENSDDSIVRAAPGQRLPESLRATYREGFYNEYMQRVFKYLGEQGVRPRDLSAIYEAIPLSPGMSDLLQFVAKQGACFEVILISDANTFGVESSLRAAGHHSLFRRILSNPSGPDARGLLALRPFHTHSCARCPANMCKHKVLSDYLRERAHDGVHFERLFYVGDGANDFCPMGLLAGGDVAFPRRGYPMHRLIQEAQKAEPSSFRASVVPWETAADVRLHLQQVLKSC
AI-2 QS mod – Vibrio harveyi AI-2 quorum sensing modulation | Vibrio harveyi JMH597 AI-2 luminescence/OD600 ratio, 9 h; stronger effect = lower value; strain lacks LuxN and CqsS sensors; 0 = neutral-control median | activity change, % at 7.5 µM | 300,000 tested, 0.4% active | AID 2094; in the data active = activity change below about -75%, passing the limit was not always enough;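 note: luminescence divided by OD600 gain over 9 h not by final OD600 alone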
ALR H2O2 inh – human ALR oxidase inhibition via reduced H2O2; P55789; purified ALR, DTT oxidation, H2O2 HRP-luminol luminescence; inhibition, % (test concentration not listed); 290,000 tested, 3.8% active; AID 485317;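 active = mean replicate inhibition above about 79%, with every replicate also reaching it, limit read from the data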
Target sequence (P55789 whole entry, looked up): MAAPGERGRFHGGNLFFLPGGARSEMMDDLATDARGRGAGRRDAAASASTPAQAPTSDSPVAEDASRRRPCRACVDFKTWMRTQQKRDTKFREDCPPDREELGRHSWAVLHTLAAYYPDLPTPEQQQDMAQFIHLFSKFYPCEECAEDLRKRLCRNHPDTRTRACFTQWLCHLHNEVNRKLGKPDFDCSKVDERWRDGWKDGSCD
Active calls of the source: *; ? = inconclusive; · = not tested or not shown.

SMILES	HSF1 activator	HSF1 inhib	HCV core dimer	PHOSPHO1 inh	AI-2 QS mod	ALR H2O2 inh
N#CCCN1CCN(C(=S)c2ccc(-c3cc(Cl)ccc3Cl)o2)CC1	12.2	1.5	-2.1	73.5*	39.8	-8.6
CCOC(=O)C1CCN(C2=NC(=O)/C(=C/c3ccc(Cl)cc3)S2)CC1	6.0	-3.2	5.0	19.9	2.7	96.5*
C=CCc1ccc(OCC(O)CO)c(OC)c1 (stereo not drawn)	71.4*	21.9	2.4	5.0	22.9	-7.3
Cn1c(=O)oc2cc(S(=O)(=O)Nc3ccc4c(c3)OCCO4)ccc21	-43.2	-36.6	-3.9	30.8	40.0	-1.5
Cc1cccc2c1cnn2C(=O)Nc1ccccc1Br	19.8	9.7	-3.9	35.1	13.4	·
CC(NC(=O)c1cc(S(=O)(=O)N2CCCC2)ccc1Cl)c1ccccn1 (stereo not drawn)	·	·	·	·	·	0.9
Cc1ccc2occ(/C=N/NC(=O)c3ccc(O)cc3)c(=O)c2c1	0.0	-2.1	·	16.2	4.4	97.7*
CC1(C)CC2CC(C)(CN2C(=O)CCCN2C(=O)c3ccccc3C2=O)C1 (stereo not drawn)	-68.6	-56.6*	-1.0	-42.5	11.1	-2.0
OCCN(CCO)c1ccc(C(c2ccccc2Cl)c2ccc(N(CCO)CCO)cc2Cl)c(Cl)c1	5.9	0.7	-3.6	1.1	35.5	·
O=C(C1=C(O)C(=O)N(CCCN2CCOCC2)C1c1ccccn1)c1cc2ccccc2o1 (stereo not drawn)	-2.0	-2.2	3.8	78.9*	-0.8	11.7
FC(F)(F)c1cccc(-c2nc3nc(Cl)c(Cl)nc3[nH]2)c1	38.6	6.3	24.5	5.0	-17.4	8.9
C=CCN=c1scc(-c2ccco2)n1/N=C/c1ccc(O)c(O)c1O	9.6	9.0	5.7	3.7	-1.3	99.4*
CCC(C)/C(C)=N/NC(=O)c1ccc(CSc2nc3ccccc3s2)cc1 (stereo not drawn)	36.1	24.6	-2.0	-6.2	26.5	42.4
O=C(NCc1n[nH]c(=S)n1-c1ccc(Cl)c(Cl)c1)c1ccco1	-7.4	-1.3	-3.7	-112.6	16.7	85.4*
S=c1[nH]c2ccc(Cc3ccc4[nH]c(=S)[nH]c4c3)cc2[nH]1	-3.3	-3.5	33.2	4.2	·	?
CCC(=O)N1CCc2cc(S(=O)(=O)N3CCCCCC3)ccc21	-35.0	-14.2	-3.5	27.6	35.0	-7.7
CCn1c(SCc2cccc(C)c2)nnc1-c1ccc(C)cc1	-2.2	3.0	2.0	68.9*	-1.3	-1.7
COc1cc(OC)cc(-c2nnc(SCC(=O)N3CCCc4ccccc43)o2)c1	3.6	7.2	15.9	-13.6	22.5	-3.4
O=C(NCCc1cccc(Cl)c1)c1cc2ccccc2oc1=O	278.2*	186.9	0.5	19.0	33.8	-8.7
Cc1ccc(S(=O)(=O)N2CCN(S(C)(=O)=O)C2)cc1	-70.1	-62.5*	-4.8	33.8	27.8	·
COc1ccccc1NS(=O)(=O)c1cccc(NC(=O)c2nn(C)c(=O)c3ccccc23)c1	·	·	·	·	·	-1.2
CCCCNC(=O)c1cccc(S(=O)(=O)N2CC3(C)CC2CC(C)(C)C3)c1 (stereo not drawn)	·	·	·	·	·	-8.8
CCOC(=O)c1[nH]c2ccccc2c1NC(=S)Nc1cccc(C)c1	-13.3	-7.2	-7.7	-20.9	-6.0	98.3*
CCC(=O)Nc1ccc(C(=O)NCCCn2ccnc2)cc1	2.3	-1.0	-11.5	48.4	9.1	99.6*
COc1cc(/C=C2/C(=O)NN(c3ccc(Cl)cc3)C2=O)cc(OC)c1O	5.4	15.3	-7.5	38.1	21.3	18.7
SMILES	HSF1 activator	HSF1 inhib	HCV core dimer	PHOSPHO1 inh	AI-2 QS mod	ALR H2O2 inh
CCOc1ccc(C2N(c3ccc(OC)cc3)C(=O)C3CCCN32)cc1OC (stereo not drawn)	6.9	-0.6	-3.2	-11.3	35.1	-70.9
O=C(CSc1nn(-c2ccccc2)c(=S)s1)NC(=O)NCc1ccco1	13.8	8.2	23.8	78.0*	-1.0	-4.8
COC(=O)/C(=C\c1cc(OC)c(OC)c(OC)c1)c1nc2ccccc2[nH]1	-1.2	1.3	-0.5	8.8	-6.4	-6.3
Cc1cccc(C)c1NC(=O)C1C2C=CC(C2)C1C(=O)O (stereo not drawn)	-1.4	-3.1	0.4	2.8	1.1	-10.2
O=C(CSc1nc2ccccc2c(=O)n1-c1ccc(F)c(Cl)c1)Nc1cccc(S(=O)(=O)N2CCOCC2)c1	19.8	14.1	30.3	1.0	24.2	98.0*
O=C(CSc1nc(=O)n(CCCN2CCOCC2)c2c1CCC2)Nc1cccc(F)c1	29.4	9.6	0.8	·	2.0	97.2*

Screening data as filed in PubChem.
